These results are taken from ChEMBL document CHEMBL1154352, “Toll-like receptor 7 selective synthetic oligoribonucleotide agonists: synthesis and structure-activity relationship studies” (J Med Chem, 2009).

For one data set, the species on record is Homo sapiens. Briefly: Ratio of human TLR7 activity to human TLR8 activity. A digest of the protocol: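 TLR7/TLR8 ratio computed from fold NF-κB (SEAP reporter) activation in HEK293 cells stably expressing human TLR7 versus TLR8, compounds at 50 μg/mL, 18 h exposure; representative of three independent experiments.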
Data set [1] addresses T1, Toll-like receptor 7 (Homo sapiens) (UniProt Q9NYK1).
T1 sequence (whole entry): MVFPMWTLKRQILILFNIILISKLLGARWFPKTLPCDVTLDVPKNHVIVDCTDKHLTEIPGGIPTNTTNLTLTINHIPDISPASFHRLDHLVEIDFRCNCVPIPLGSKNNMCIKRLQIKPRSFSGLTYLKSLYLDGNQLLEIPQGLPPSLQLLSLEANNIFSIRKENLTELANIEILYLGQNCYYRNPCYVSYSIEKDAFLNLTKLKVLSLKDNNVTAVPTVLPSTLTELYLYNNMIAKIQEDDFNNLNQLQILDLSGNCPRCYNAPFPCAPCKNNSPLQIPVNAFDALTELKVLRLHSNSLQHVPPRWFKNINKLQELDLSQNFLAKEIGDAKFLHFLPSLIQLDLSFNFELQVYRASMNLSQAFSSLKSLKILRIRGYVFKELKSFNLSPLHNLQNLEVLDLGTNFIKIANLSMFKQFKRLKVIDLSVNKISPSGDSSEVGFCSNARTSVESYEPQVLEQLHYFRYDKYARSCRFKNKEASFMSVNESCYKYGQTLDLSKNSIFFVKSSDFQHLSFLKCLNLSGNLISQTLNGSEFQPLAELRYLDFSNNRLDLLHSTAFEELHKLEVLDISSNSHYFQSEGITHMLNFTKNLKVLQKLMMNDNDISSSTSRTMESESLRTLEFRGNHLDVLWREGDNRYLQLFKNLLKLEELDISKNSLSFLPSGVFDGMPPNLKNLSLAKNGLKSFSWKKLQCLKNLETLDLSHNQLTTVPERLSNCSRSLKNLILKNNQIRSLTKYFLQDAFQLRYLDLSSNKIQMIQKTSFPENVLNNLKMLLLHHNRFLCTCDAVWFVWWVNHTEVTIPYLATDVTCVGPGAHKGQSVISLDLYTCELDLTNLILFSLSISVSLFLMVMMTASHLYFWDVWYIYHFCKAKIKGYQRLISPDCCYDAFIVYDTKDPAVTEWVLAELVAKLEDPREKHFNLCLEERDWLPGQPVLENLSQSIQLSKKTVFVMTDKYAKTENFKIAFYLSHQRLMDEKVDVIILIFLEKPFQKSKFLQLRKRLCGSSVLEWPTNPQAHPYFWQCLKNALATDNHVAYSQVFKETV
The data set is described as follows: Activation of human TLR7 expressed in HEK293XL assessed as fold induction of NF-kappaB activity at 50 ug/ml after 18 hrs by reporter gene assay relative to control. In short, it runs like this:
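HEK293 cells stably expressing human TLR7 or TLR8, transiently transfected with SEAP reporter plasmid; medium replaced, SIMRA compounds added, 18 h incubation. Supernatant SEAP measured by QuantiBlue; expressed as fold increase in NF-κB activity over PBS control. Tabulated data at 50 μg/mL, representative of three independent experiments.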
On the technique in general: A reporter such as luciferase makes a cellular process visible.

Data set [2] in a line: Metabolic stability in human serum assessed as full length product remaining after 10 mins by HPLC. The format is ADME, cell-free. Conditions: read-out: Stability. In short, it runs like this: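 About 0.5 A260 units compound in 1% human serum in PBS, 37 °C; aliquot taken at 10 min, analysed by anion-exchange HPLC for percent intact full-length product.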
Data set [3] has as its target Toll-like receptor 3 (Homo sapiens) (UniProt O15455). Briefly: Activation of human TLR3 expressed in HEK293 assessed as induction of NF-kappaB activity reporter gene assay. The data set is classed as cell-based.

The source made the active and inactive calls. The rule behind the calls is not given here.

Toll-like receptor 3 (Homo sapiens), sequence (O15455 whole entry): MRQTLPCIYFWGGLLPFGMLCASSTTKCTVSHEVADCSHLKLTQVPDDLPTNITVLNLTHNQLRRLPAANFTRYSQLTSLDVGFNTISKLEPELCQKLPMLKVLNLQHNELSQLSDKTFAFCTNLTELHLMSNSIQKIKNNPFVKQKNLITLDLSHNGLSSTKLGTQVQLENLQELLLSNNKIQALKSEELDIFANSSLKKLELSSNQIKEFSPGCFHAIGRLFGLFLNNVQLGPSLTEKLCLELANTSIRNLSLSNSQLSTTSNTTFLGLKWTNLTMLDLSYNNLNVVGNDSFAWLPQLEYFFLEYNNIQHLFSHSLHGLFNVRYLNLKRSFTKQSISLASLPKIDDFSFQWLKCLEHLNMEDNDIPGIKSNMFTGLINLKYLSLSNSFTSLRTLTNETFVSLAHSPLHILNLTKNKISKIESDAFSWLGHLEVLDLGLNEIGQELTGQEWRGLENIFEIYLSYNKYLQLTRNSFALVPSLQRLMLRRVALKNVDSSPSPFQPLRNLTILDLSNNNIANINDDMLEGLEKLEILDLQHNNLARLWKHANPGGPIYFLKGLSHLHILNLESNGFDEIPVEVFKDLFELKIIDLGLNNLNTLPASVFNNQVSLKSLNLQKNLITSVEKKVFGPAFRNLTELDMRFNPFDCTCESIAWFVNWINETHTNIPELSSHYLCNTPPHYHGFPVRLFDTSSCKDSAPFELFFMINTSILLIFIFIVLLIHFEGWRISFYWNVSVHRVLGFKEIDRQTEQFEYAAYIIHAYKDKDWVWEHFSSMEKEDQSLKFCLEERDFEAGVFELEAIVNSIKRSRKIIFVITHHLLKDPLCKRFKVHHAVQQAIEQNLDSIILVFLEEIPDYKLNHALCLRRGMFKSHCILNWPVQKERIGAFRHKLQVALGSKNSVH

With `Nc1ccn([C@@H]2O[C@H](COP(=O)(S)O[C@H]3[C@@H](O)[C@H](n4ccc(N)nc4=O)O[C@@H]3COP(=O)(S)O[C@H]3[C@@H](O)[C@H](n4cnc5c(N)ncnc54)O[C@@H]3COP(=O)(S)O[C@H]3[C@@H](O)[C@H](n4ccc5c(=O)[nH]c(N)nc54)O[C@@H]3COP(=O)(S)O[C@H]3[C@@H](O)[C@H](n4ccc(=O)[nH]c4=O)O[C@@H]3COP(=O)(S)O[C@H]3[C@@H](O)[C@H](n4ccc(=O)[nH]c4=O)O[C@@H]3COP(=O)(S)O[C@H]3[C@@H](O)[C@H](n4ccc(N)nc4=O)O[C@@H]3COP(=O)(S)O[C@H]3[C@@H](O)[C@H](n4cnc5c(N)ncnc54)O[C@@H]3CO)[C@@H](OP(=O)(S)OC[C@H]3O[C@@H](n4ccc(=O)[nH]c4=O)[C@H](O)[C@@H]3OP(=O)(S)OC[C@H]3O[C@@H](n4ccc5c(=O)[nH]c(N)nc54)[C@H](O)[C@@H]3OP(=O)(S)OC[C@H]3O[C@@H](n4ccc(=O)[nH]c4=O)[C@H](O)[C@@H]3OP(=O)(S)OCC(O)COP(=O)(S)O[C@H]3[C@@H](O)[C@H](n4ccc(=O)[nH]c4=O)O[C@@H]3COP(=O)(S)O[C@H]3[C@@H](O)[C@H](n4ccc5c(=O)[nH]c(N)nc54)O[C@@H]3COP(=O)(S)O[C@H]3[C@@H](O)[C@H](n4ccc(=O)[nH]c4=O)O[C@@H]3COP(=O)(S)O[C@H]3[C@@H](O)[C@H](n4ccc(N)nc4=O)O[C@@H]3COP(=O)(S)O[C@H]3[C@@H](O)[C@H](n4ccc(N)nc4=O)O[C@@H]3COP(=O)(S)O[C@H]3[C@@H](O)[C@H](n4cnc5c(N)ncnc54)O[C@@H]3COP(=O)(S)O[C@H]3[C@@H](O)[C@H](n4ccc5c(=O)[nH]c(N)nc54)O[C@@H]3COP(=O)(S)O[C@H]3[C@@H](O)[C@H](n4ccc(=O)[nH]c4=O)O[C@@H]3COP(=O)(S)O[C@H]3[C@@H](O)[C@H](n4ccc(=O)[nH]c4=O)O[C@@H]3COP(=O)(S)O[C@H]3[C@@H](O)[C@H](n4ccc(N)nc4=O)O[C@@H]3COP(=O)(S)O[C@H]3[C@@H](O)[C@H](n4cnc5c(N)ncnc54)O[C@@H]3CO)[C@H]2O)c(=O)n1` (some centres not stated), the Ratio in the data set listed under Homo sapiens was 8.7. The fold change (FC) in data set [1] turned out to be 6.1. For the same compound, in data set [2], the remaining at 10 min amounted to 63%. Further, the result in data set [3] was inactive.

With `Nc1ccn([C@@H]2O[C@H](COP(=O)(S)O[C@H]3[C@@H](O)[C@H](n4ccc5c(=O)[nH]c(N)nc54)O[C@@H]3CO[C@H]3[C@@H](O)[C@H](n4cnc5c(N)ncnc54)O[C@@H]3COP(=O)(S)O[C@H]3[C@@H](O)[C@H](n4ccc5c(=O)[nH]c(N)nc54)O[C@@H]3COP(=O)(S)O[C@H]3[C@@H](O)[C@H](n4ccc(=O)[nH]c4=O)O[C@@H]3COP(=O)(S)O[C@H]3[C@@H](O)[C@H](n4ccc(N)nc4=O)O[C@@H]3COP(=O)(S)O[C@H]3[C@@H](O)[C@H](n4ccc5c(=O)[nH]c(N)nc54)O[C@@H]3COP(=O)(S)O[C@H]3[C@@H](O)[C@H](n4ccc(=O)[nH]c4=O)O[C@@H]3COP(=O)(S)O[C@H]3[C@@H](O)[C@H](n4ccc(=O)[nH]c4=O)O[C@@H]3CO)[C@@H](OP(=O)(S)OC[C@H]3O[C@@H](n4ccc(=O)[nH]c4=O)[C@H](O)[C@@H]3OP(=O)(S)OC[C@H]3O[C@@H](n4ccc(=O)[nH]c4=O)[C@H](O)[C@@H]3OP(=O)(S)OCC(O)COP(=O)(S)O[C@H]3[C@@H](O)[C@H](n4ccc(=O)[nH]c4=O)O[C@@H]3COP(=O)(S)O[C@H]3[C@@H](O)[C@H](n4ccc(=O)[nH]c4=O)O[C@@H]3COP(=O)(S)O[C@H]3[C@@H](O)[C@H](n4ccc(N)nc4=O)O[C@@H]3COP(=O)(S)O[C@H]3[C@@H](O)[C@H](n4ccc5c(=O)[nH]c(N)nc54)O[C@@H]3CO[C@H]3[C@@H](O)[C@H](n4cnc5c(N)ncnc54)O[C@@H]3COP(=O)(S)O[C@H]3[C@@H](O)[C@H](n4ccc5c(=O)[nH]c(N)nc54)O[C@@H]3COP(=O)(S)O[C@H]3[C@@H](O)[C@H](n4ccc(=O)[nH]c4=O)O[C@@H]3COP(=O)(S)O[C@H]3[C@@H](O)[C@H](n4ccc(N)nc4=O)O[C@@H]3COP(=O)(S)O[C@H]3[C@@H](O)[C@H](n4ccc5c(=O)[nH]c(N)nc54)O[C@@H]3COP(=O)(S)O[C@H]3[C@@H](O)[C@H](n4ccc(=O)[nH]c4=O)O[C@@H]3COP(=O)(S)O[C@H]3[C@@H](O)[C@H](n4ccc(=O)[nH]c4=O)O[C@@H]3CO)[C@H]2O)c(=O)n1` (some centres not stated), the Ratio in the data set filed under Homo sapiens came to 66.8. For the same compound, the fold change (FC) in data set [1] amounted to 26.7. Besides, the remaining at 10 min in data set [2] was 83%. Further, the result in data set [3] was inactive.

For `Nc1ccn([C@@H]2O[C@H](CO)[C@@H](OP(=O)(S)OC[C@H]3O[C@@H](n4ccc(=O)[nH]c4=O)[C@H](O)[C@@H]3OP(=O)(S)OC[C@H]3O[C@@H](n4ccc5c(=O)[nH]c(N)nc54)[C@H](O)[C@@H]3OP(=O)(S)OC[C@H]3O[C@@H](n4cnc5c(N)ncnc54)[C@H](O)[C@@H]3OP(=O)(S)OC[C@H]3O[C@@H](n4ccc(N)nc4=O)[C@H](O)[C@@H]3OP(=O)(S)OC[C@H]3O[C@@H](n4ccc5c(=O)[nH]c(N)nc54)[C@H](O)[C@@H]3OP(=O)(S)OC[C@H]3O[C@@H](n4cnc5c(N)ncnc54)[C@H](O)[C@@H]3OP(=O)(S)OC[C@H]3O[C@@H](n4ccc5c(=O)[nH]c(N)nc54)[C@H](O)[C@@H]3OP(=O)(S)OC[C@H]3O[C@@H](n4ccc(N)nc4=O)[C@H](O)[C@@H]3OP(=O)(S)OC[C@H]3O[C@@H](n4ccc(=O)[nH]c4=O)[C@H](O)[C@@H]3OP(=O)(S)OC[C@H]3O[C@@H](n4ccc(=O)[nH]c4=O)[C@H](O)[C@@H]3OP(=O)(S)OCC(O)COP(=O)(S)O[C@H]3[C@@H](O)[C@H](n4ccc(=O)[nH]c4=O)O[C@@H]3COP(=O)(S)O[C@H]3[C@@H](O)[C@H](n4ccc(=O)[nH]c4=O)O[C@@H]3COP(=O)(S)O[C@H]3[C@@H](O)[C@H](n4ccc(N)nc4=O)O[C@@H]3COP(=O)(S)O[C@H]3[C@@H](O)[C@H](n4ccc5c(=O)[nH]c(N)nc54)O[C@@H]3COP(=O)(S)O[C@H]3[C@@H](O)[C@H](n4cnc5c(N)ncnc54)O[C@@H]3COP(=O)(S)O[C@H]3[C@@H](O)[C@H](n4ccc5c(=O)[nH]c(N)nc54)O[C@@H]3COP(=O)(S)O[C@H]3[C@@H](O)[C@H](n4ccc(N)nc4=O)O[C@@H]3COP(=O)(S)O[C@H]3[C@@H](O)[C@H](n4cnc5c(N)ncnc54)O[C@@H]3COP(=O)(S)O[C@H]3[C@@H](O)[C@H](n4ccc5c(=O)[nH]c(N)nc54)O[C@@H]3COP(=O)(S)O[C@H]3[C@@H](O)[C@H](n4ccc(=O)[nH]c4=O)O[C@@H]3COP(=O)(S)O[C@H]3[C@@H](O)[C@H](n4ccc(N)nc4=O)O[C@@H]3CO)[C@H]2O)c(=O)n1` (some centres not stated), the Ratio in the data set listed under Homo sapiens came out at 50. The fold change (FC) in data set [1] was 30. Moreover, the remaining at 10 min in data set [2] came to 75%. Further, in data set [3], the result was inactive.
